Source: ChEMBL document CHEMBL3272149, “Synthesis and antibacterial activity of some derivatives of tolypomycinone. Relationship between structure and activity in ansamycins” (J Med Chem, 1977)
In brackets after ≈: the same amount, converted by molar mass. Activity calls are given as the source filed them. The rule behind the calls is not given here.

Assays:
[1] = system: Staphylococcus aureus; experiment: Antibacterial activity against Staphylococcus aureus 209 P(FDA) assessed as inhibition of visible growth after 24 hrs by serial dilution method; format: functional
[2] = system: Klebsiella pneumoniae; experiment: Antibacterial activity against Klebsiella pneumoniae Ottaviani assessed as inhibition of visible growth after 24 hrs by serial dilution method; format: functional
[3] = system: Escherichia coli; experiment: Antibacterial activity against Escherichia coli MC/35 assessed as inhibition of visible growth after 24 hrs by serial dilution method; format: functional; settings: MC/35, 24 h
[4] = system: Salmonella enterica subsp. enterica serovar Paratyphi B; experiment: Antibacterial activity against Salmonella paratyphi B 0248 K assessed as inhibition of visible growth after 24 hrs by serial dilution method; format: functional
Outline: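 Broth tube serial dilution in Brain Heart Infusion medium; inoculum 10^6 cells/mL; incubation 24 h at 35 °C; MIC taken as the lowest antibiotic concentration that prevented visible growth.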

[5] = Stability in simulated gastric juice at pH 1.3; format: ADME; settings: simulated gi fluid
Outline: (§1)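 Compound dissolved in simulated gastric juice (pH 1.3) or simulated intestinal juice (pH 8.3). Samples were withdrawn at 1, 2 and 4 h and assayed for residual inhibitory activity against Staphylococcus.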

[6] = system: Staphylococcus aureus; experiment: Antibacterial activity against Staphylococcus aureus 209 P(FDA) assessed as inhibition of visible growth in simulated gastric juice at pH 1.3 after 1 to 4 hrs by serial dilution method; format: functional, organism-based; outline: as §1
[7] = Stability in simulated intestinal juice at pH 8.3; format: ADME; settings: simulated gi fluid; outline: as §1
[8] = system: Staphylococcus aureus; experiment: Antibacterial activity against Staphylococcus aureus 209 P(FDA) assessed as inhibition of visible growth in simulated intestinal juice at pH 8.3 after 1 to 4 hrs by serial dilution method; format: functional, organism-based; outline: as §1

Row | SMILES | MIC [1] | MIC [2] | MIC [3] | MIC [4] | Stability [5] | inhibition [6] | Stability [7] | inhibition [8]
1 | CO[C@H]1/C=C/O[C@@]2(C)Oc3c(C)c(O)c4c(c3C2=O)C(=O)C(NCCCO)=C(NC(=O)/C(C)=C\C(=O)[C@@H]2C[C@@H]2[C@H](O)[C@@H](C)[C@@H](O)[C@@H](C)[C@H](OC(C)=O)[C@@H]1C)C4=O | 0.025 µg/mL (≈ 0.0319 µM) | 25 µg/mL (≈ 31.9 µM) | 12 µg/mL (≈ 15.3 µM) | 12 µg/mL (≈ 15.3 µM) |  |  |  | 
2 | CO[C@H]1/C=C/O[C@@]2(C)Oc3c(C)c(O)c4c(c3C2=O)C(=O)C(NCc2cccnc2)=C(NC(=O)/C(C)=C\C(=O)[C@@H]2C[C@@H]2[C@H](O)[C@@H](C)[C@@H](O)[C@@H](C)[C@H](OC(C)=O)[C@@H]1C)C4=O | < 0.005 µg/mL | 25 µg/mL (≈ 30.6 µM) | 6 µg/mL (≈ 7.35 µM) | 12 µg/mL (≈ 14.7 µM) |  |  |  | 
3 | CO[C@H]1/C=C/O[C@@]2(C)Oc3c(C)c(O)c4c(c3C2=O)C(=O)C(NCCN2CCOCC2)=C(NC(=O)/C(C)=C\C(=O)[C@@H]2C[C@@H]2[C@H](O)[C@@H](C)[C@@H](O)[C@@H](C)[C@H](OC(C)=O)[C@@H]1C)C4=O | < 0.005 µg/mL | 50 µg/mL (≈ 59.7 µM) | 12 µg/mL (≈ 14.3 µM) | 12 µg/mL (≈ 14.3 µM) | Stable | Active | Stable | Active
4 | CO[C@H]1/C=C/O[C@@]2(C)Oc3c(C)c(O)c4c(c3C2=O)C(=O)C(NCc2ccsc2)=C(NC(=O)/C(C)=C\C(=O)[C@@H]2C[C@@H]2[C@H](O)[C@@H](C)[C@@H](O)[C@@H](C)[C@H](OC(C)=O)[C@@H]1C)C4=O | < 0.005 µg/mL | 100 µg/mL (≈ 122 µM) | 12 µg/mL (≈ 14.6 µM) | 12 µg/mL (≈ 14.6 µM) |  |  |  | 
5 | CO[C@H]1/C=C/O[C@@]2(C)Oc3c(C)c(O)c4c(c3C2=O)C(=O)C(NCCN(C)C)=C(NC(=O)/C(C)=C\C(=O)[C@@H]2C[C@@H]2[C@H](O)[C@@H](C)[C@@H](O)[C@@H](C)[C@H](OC(C)=O)[C@@H]1C)C4=O | < 0.005 µg/mL | 25 µg/mL (≈ 31.4 µM) | 6 µg/mL (≈ 7.54 µM) | 12 µg/mL (≈ 15.1 µM) |  |  |  | 
6 | CO[C@H]1/C=C/O[C@@]2(C)Oc3c(C)c(O)c4c(c3C2=O)/C(=N/[C@@H]2CC[C@@H](O)O[C@H]2C)C=C(NC(=O)/C(C)=C\C(=O)[C@@H]2C[C@@H]2[C@H](O)[C@@H](C)[C@@H](O)[C@@H](C)[C@H](OC(C)=O)[C@@H]1C)C4=O | 0.025 µg/mL (≈ 0.0304 µM) | 100 µg/mL (≈ 122 µM) | > 100 µg/mL | > 100 µg/mL |  |  |  | 
7 | CO[C@H]1/C=C/O[C@@]2(C)Oc3c(C)c(O)c4c(c3C2=O)C(=O)C(NCc2ccc3c(c2)OCO3)=C(NC(=O)/C(C)=C\C(=O)[C@@H]2C[C@@H]2[C@H](O)[C@@H](C)[C@@H](O)[C@@H](C)[C@H](OC(C)=O)[C@@H]1C)C4=O | < 0.005 µg/mL | > 100 µg/mL | > 100 µg/mL | 100 µg/mL (≈ 116 µM) |  |  |  | 
8 | CO[C@H]1/C=C/O[C@@]2(C)Oc3c(C)c(O)c4c(c3C2=O)C(=O)C(N(C)C)=C(NC(=O)/C(C)=C\C(=O)[C@@H]2C[C@@H]2[C@H](O)[C@@H](C)[C@@H](O)[C@@H](C)[C@H](OC(C)=O)[C@@H]1C)C4=O | 0.025 µg/mL (≈ 0.0332 µM) | 100 µg/mL (≈ 133 µM) | 50 µg/mL (≈ 66.4 µM) | 100 µg/mL (≈ 133 µM) |  |  |  | 
9 | COc1cc(CNC2=C3NC(=O)/C(C)=C\C(=O)[C@@H]4C[C@@H]4[C@H](O)[C@@H](C)[C@@H](O)[C@@H](C)[C@H](OC(C)=O)[C@H](C)[C@@H](OC)/C=C/O[C@@]4(C)Oc5c(C)c(O)c(c(c5C4=O)C2=O)C3=O)ccc1O | < 0.005 µg/mL | 100 µg/mL (≈ 116 µM) | 100 µg/mL (≈ 116 µM) | 100 µg/mL (≈ 116 µM) |  |  |  | 
10 | CO[C@H]1/C=C/O[C@@]2(C)Oc3c(C)c(O)c4c(c3C2=O)C(=O)C(NCc2ccncc2)=C(NC(=O)/C(C)=C\C(=O)[C@@H]2C[C@@H]2[C@H](O)[C@@H](C)[C@@H](O)[C@@H](C)[C@H](OC(C)=O)[C@@H]1C)C4=O | 0.005 µg/mL (≈ 0.00613 µM) | 100 µg/mL (≈ 123 µM) | 25 µg/mL (≈ 30.6 µM) | 12 µg/mL (≈ 14.7 µM) |  |  |  | 
11 | CO[C@H]1/C=C/O[C@@]2(C)Oc3c(C)c(O)c4c(c3C2=O)C(=O)C(NCc2ccc(N(C)C)cc2)=C(NC(=O)/C(C)=C\C(=O)[C@@H]2C[C@@H]2[C@H](O)[C@@H](C)[C@@H](O)[C@@H](C)[C@H](OC(C)=O)[C@@H]1C)C4=O | < 0.005 µg/mL | 12 µg/mL (≈ 14 µM) | 23 µg/mL (≈ 26.8 µM) | 12 µg/mL (≈ 14 µM) |  |  |  | 
12 | CO[C@H]1/C=C/O[C@@]2(C)Oc3c(C)c(O)c4c(c3C2=O)C(=O)C(NCC2CCCO2)=C(NC(=O)/C(C)=C\C(=O)[C@@H]2C[C@@H]2[C@H](O)[C@@H](C)[C@@H](O)[C@@H](C)[C@H](OC(C)=O)[C@@H]1C)C4=O (some centres not stated) | 0.005 µg/mL (≈ 0.00618 µM) | 25 µg/mL (≈ 30.9 µM) | 6 µg/mL (≈ 7.42 µM) | 12 µg/mL (≈ 14.8 µM) |  |  |  | 
13 | CO[C@H]1/C=C/O[C@@]2(C)Oc3c(C)c(O)c4c(c3C2=O)C(=O)C(NCCc2ccccn2)=C(NC(=O)/C(C)=C\C(=O)[C@@H]2C[C@@H]2[C@H](O)[C@@H](C)[C@@H](O)[C@@H](C)[C@H](OC(C)=O)[C@@H]1C)C4=O | < 0.005 µg/mL | 25 µg/mL (≈ 30.1 µM) | 6 µg/mL (≈ 7.23 µM) | 12 µg/mL (≈ 14.5 µM) |  |  |  | 
14 | CNC1=C2NC(=O)C(C)(NC)CC(=O)[C@@H]3C[C@@H]3[C@H](O)[C@@H](C)[C@@H](O)[C@@H](C)[C@H](OC(C)=O)[C@H](C)[C@@H](OC)/C=C/O[C@@]3(C)Oc4c(C)c(O)c(c(c4C3=O)C1=O)C2=O (some centres not stated) | 0.005 µg/mL (≈ 0.00649 µM) | > 100 µg/mL | > 100 µg/mL | 50 µg/mL (≈ 64.9 µM) |  |  |  | 
15 | CO[C@H]1/C=C/O[C@@]2(C)Oc3c(C)c(O)c4c(c3C2=O)C(=O)C(NCCc2ccc(O)cc2)=C(NC(=O)/C(C)=C\C(=O)[C@@H]2C[C@@H]2[C@H](O)[C@@H](C)[C@@H](O)[C@@H](C)[C@H](OC(C)=O)[C@@H]1C)C4=O | < 0.005 µg/mL | > 100 µg/mL | > 100 µg/mL | > 50 µg/mL |  |  |  | 
16 | CO[C@H]1/C=C/O[C@@]2(C)Oc3c(C)c(O)c4c(c3C2=O)C(=O)C(NCc2ccccn2)=C(NC(=O)/C(C)=C\C(=O)[C@@H]2C[C@@H]2[C@H](O)[C@@H](C)[C@@H](O)[C@@H](C)[C@H](OC(C)=O)[C@@H]1C)C4=O | < 0.005 µg/mL | 12 µg/mL (≈ 14.7 µM) | 6 µg/mL (≈ 7.35 µM) | 25 µg/mL (≈ 30.6 µM) |  |  |  | 
17 | CO[C@H]1/C=C/O[C@@]2(C)Oc3c(C)c(O)c4c(c3C2=O)C(=O)C(NCCCN(C)C)=C(NC(=O)/C(C)=C\C(=O)[C@@H]2C[C@@H]2[C@H](O)[C@@H](C)[C@@H](O)[C@@H](C)[C@H](OC(C)=O)[C@@H]1C)C4=O | 0.025 µg/mL (≈ 0.0309 µM) | 50 µg/mL (≈ 61.7 µM) | 12 µg/mL (≈ 14.8 µM) | 12 µg/mL (≈ 14.8 µM) |  |  |  | 
18 | CO[C@H]1/C=C/O[C@@]2(C)Oc3c(C)c(O)c4c(c3C2=O)C(=O)C(NCc2ccn(C)c2)=C(NC(=O)/C(C)=C\C(=O)[C@@H]2C[C@@H]2[C@H](O)[C@@H](C)[C@@H](O)[C@@H](C)[C@H](OC(C)=O)[C@@H]1C)C4=O | 0.005 µg/mL (≈ 0.00611 µM) | 12 µg/mL (≈ 14.7 µM) | 12 µg/mL (≈ 14.7 µM) | 12 µg/mL (≈ 14.7 µM) |  |  |  | 
19 | CO[C@H]1/C=C/O[C@@]2(C)Oc3c(C)c(O)c4c(c3C2=O)C(=O)C(NCCNc2ccc([N+](=O)[O-])cn2)=C(NC(=O)/C(C)=C\C(=O)[C@@H]2C[C@@H]2[C@H](O)[C@@H](C)[C@@H](O)[C@@H](C)[C@H](OC(C)=O)[C@@H]1C)C4=O | < 0.025 µg/mL | > 50 µg/mL | > 50 µg/mL | > 50 µg/mL |  |  |  | 
20 | CO[C@H]1/C=C/O[C@@]2(C)Oc3c(C)c(O)c4c(c3C2=O)C(=O)C(NCCc2c[nH]cn2)=C(NC(=O)/C(C)=C\C(=O)[C@@H]2C[C@@H]2[C@H](O)[C@@H](C)[C@@H](O)[C@@H](C)[C@H](OC(C)=O)[C@@H]1C)C4=O | 0.05 µg/mL (≈ 0.0611 µM) | 12 µg/mL (≈ 14.7 µM) | 50 µg/mL (≈ 61.1 µM) | 12 µg/mL (≈ 14.7 µM) |  |  |  | 
21 | CNC1=C2NC(=O)/C(C)=C\C(=O)[C@@H]3C[C@@H]3[C@H](O)[C@@H](C)[C@@H](O)[C@@H](C)[C@H](OC(C)=O)[C@H](C)[C@@H](OC)/C=C/O[C@@]3(C)Oc4c(C)c(O)c(c(c4C3=O)C1=O)C2=O | 0.005 µg/mL (≈ 0.00677 µM) | 25 µg/mL (≈ 33.8 µM) | 50 µg/mL (≈ 67.7 µM) | 12 µg/mL (≈ 16.2 µM) |  |  |  | 
22 | CO[C@H]1/C=C/O[C@@]2(C)Oc3c(C)c(O)c4c(c3C2=O)C(=O)C(NCCN2CCN(C)CC2)=C(NC(=O)/C(C)=C\C(=O)[C@@H]2C[C@@H]2[C@H](O)[C@@H](C)[C@@H](O)[C@@H](C)[C@H](OC(C)=O)[C@@H]1C)C4=O | 0.025 µg/mL (≈ 0.0294 µM) | 12 µg/mL (≈ 14.1 µM) | 25 µg/mL (≈ 29.4 µM) | 6 µg/mL (≈ 7.05 µM) |  |  |  | 
